Measurements taken from ChEMBL document CHEMBL1139596, “Non-competitive inhibitors of metabotropic glutamate receptor 5 (mGluR5)” (Bioorg Med Chem Lett, 2005).

biological target: not listed separately; assay: Inhibitory activity against metabotropic glutamate receptor 5 (mGluR5)
In short: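 Functional FLIPR assay in CHO cells transfected with mGlu5 receptor.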

Row | SMILES | Ki
1 | COc1ccc(C(=O)COC(=O)c2ccc(N3C(=O)C4CC=CCC4C3=O)cc2)cc1[N+](=O)[O-] (stereo not drawn) | 1680 nM
2 | Cc1ccc(C(=O)COC(=O)c2ccc(N3C(=O)CCCC3=O)cc2)cc1C | 3270 nM
3 | Cc1ccc(C(=O)COC(=O)c2ccc(N3C(=O)CC(C)C3=O)cc2)cc1C (stereo not drawn) | 411 nM
4 | O=C(COC(=O)c1ccc(N2C(=O)C3CC=CCC3C2=O)cc1)c1ccc(N2CCCC2)cc1 (stereo not drawn) | 1090 nM
5 | Cc1ccc(C(=O)COC(=O)c2ccc(N3C(=O)C4CC=CCC4C3=O)cc2)cc1 (stereo not drawn) | 9480 nM
6 | Cc1ccc(C(=O)COC(=O)c2ccc(N3C(=O)C4CCC(C)CC4C3=O)cc2)cc1C (stereo not drawn) | 113 nM
7 | CC1=CCC2C(=O)N(c3ccc(C(=O)OCC(=O)c4ccc(C)c(C)c4)cc3)C(=O)C2C1 (stereo not drawn) | 216 nM
8 | O=C(COC(=O)c1ccc(N2C(=O)C3CC=CCC3C2=O)cc1)c1ccc(N2CCOCC2)cc1 (stereo not drawn) | 3360 nM
9 | CC1=CC(=O)N(c2ccc(C(=O)OCC(=O)c3ccc(C)c(C)c3)cc2)C1=O | 4800 nM
10 | O=C(COC(=O)c1ccc(N2C(=O)C3CC=CCC3C2=O)cc1)c1ccc2c(c1)OCCO2 (stereo not drawn) | 2040 nM
11 | Cc1ccc(C(=O)COC(=O)c2ccc(N3C(=O)C4CC=CCC4C3=O)cc2)cc1C (stereo not drawn) | 172 nM
12 | COc1ccc(C(=O)COC(=O)c2ccc(N3C(=O)C4CC=CCC4C3=O)cc2)cc1OC (stereo not drawn) | 1600 nM
13 | O=C(COC(=O)c1ccc(N2C(=O)C3CC=CCC3C2=O)cc1)c1ccc2ccccc2c1 (stereo not drawn) | 303 nM
14 | Cc1ccc(C(=O)COC(=O)c2ccc(N3C(=O)C4CC=CCC4C3=O)cc2)cc1[N+](=O)[O-] (stereo not drawn) | 3790 nM

Continued, values first:

Row | Ki | SMILES
15 | 18000 nM | O=C(COC(=O)c1ccc(N2C(=O)C3CC=CCC3C2=O)cc1)c1ccc(C2CCCCC2)cc1 (stereo not drawn)
16 | 6430 nM | CC1=C(C)C(=O)N(c2ccc(C(=O)OCC(=O)c3ccc(C)c(C)c3)cc2)C1=O
17 | 171 nM | O=C(COC(=O)c1ccc(N2C(=O)C3CC=CCC3C2=O)cc1)c1ccc2c(c1)CCCC2 (stereo not drawn)
18 | 1010 nM | Cc1ccc(C(=O)COC(=O)c2ccc(N3C(=O)C4C5C=CC(C5)C4C3=O)cc2)cc1C (stereo not drawn)
19 | 150 nM | Cc1ccc(C(=O)COC(=O)c2ccc(N3C(=O)[C@@H]4CCCC[C@H]4C3=O)cc2)cc1C
20 | 98 nM | Cc1ccc(C(=O)COC(=O)c2ccc(N3C(=O)C4CC(Br)C(Br)CC4C3=O)cc2)cc1C (stereo not drawn)
21 | 506 nM | Cc1ccc(C(=O)COC(=O)c2ccc(N3C(=O)CCC3=O)cc2)cc1C
22 | 401 nM | O=C(COC(=O)c1ccc(N2C(=O)C3CC=CCC3C2=O)cc1)c1ccc2c(c1)CCC2 (stereo not drawn)
23 | 1840 nM | Cc1ccc(C(=O)COC(=O)c2ccc(N3C(=O)CC(C)CC3=O)cc2)cc1C
24 | 190 nM | Cc1ccc(C(=O)COC(=O)c2ccc(N3C(=O)[C@H]4CCCC[C@H]4C3=O)cc2)cc1C

tested on: not listed separately; assay: Half life was determined; 1-2h; assay type: ADME

Row | half-life | SMILES
25 | 2 h | Cc1ccc(C(=O)COC(=O)c2ccc(N3C(=O)C4CCC(C)CC4C3=O)cc2)cc1C (stereo not drawn)
26 | 2 h | Cc1ccc(C(=O)COC(=O)c2ccc(N3C(=O)CCC3=O)cc2)cc1C

biological target: Metabotropic glutamate receptor 5 (Homo sapiens) (UniProt P41594); assay: Percent inhibition against metabotropic glutamate receptor 5 (mGluR5) at 10 uM
Sequence (P41594 21-1212 limits assumed): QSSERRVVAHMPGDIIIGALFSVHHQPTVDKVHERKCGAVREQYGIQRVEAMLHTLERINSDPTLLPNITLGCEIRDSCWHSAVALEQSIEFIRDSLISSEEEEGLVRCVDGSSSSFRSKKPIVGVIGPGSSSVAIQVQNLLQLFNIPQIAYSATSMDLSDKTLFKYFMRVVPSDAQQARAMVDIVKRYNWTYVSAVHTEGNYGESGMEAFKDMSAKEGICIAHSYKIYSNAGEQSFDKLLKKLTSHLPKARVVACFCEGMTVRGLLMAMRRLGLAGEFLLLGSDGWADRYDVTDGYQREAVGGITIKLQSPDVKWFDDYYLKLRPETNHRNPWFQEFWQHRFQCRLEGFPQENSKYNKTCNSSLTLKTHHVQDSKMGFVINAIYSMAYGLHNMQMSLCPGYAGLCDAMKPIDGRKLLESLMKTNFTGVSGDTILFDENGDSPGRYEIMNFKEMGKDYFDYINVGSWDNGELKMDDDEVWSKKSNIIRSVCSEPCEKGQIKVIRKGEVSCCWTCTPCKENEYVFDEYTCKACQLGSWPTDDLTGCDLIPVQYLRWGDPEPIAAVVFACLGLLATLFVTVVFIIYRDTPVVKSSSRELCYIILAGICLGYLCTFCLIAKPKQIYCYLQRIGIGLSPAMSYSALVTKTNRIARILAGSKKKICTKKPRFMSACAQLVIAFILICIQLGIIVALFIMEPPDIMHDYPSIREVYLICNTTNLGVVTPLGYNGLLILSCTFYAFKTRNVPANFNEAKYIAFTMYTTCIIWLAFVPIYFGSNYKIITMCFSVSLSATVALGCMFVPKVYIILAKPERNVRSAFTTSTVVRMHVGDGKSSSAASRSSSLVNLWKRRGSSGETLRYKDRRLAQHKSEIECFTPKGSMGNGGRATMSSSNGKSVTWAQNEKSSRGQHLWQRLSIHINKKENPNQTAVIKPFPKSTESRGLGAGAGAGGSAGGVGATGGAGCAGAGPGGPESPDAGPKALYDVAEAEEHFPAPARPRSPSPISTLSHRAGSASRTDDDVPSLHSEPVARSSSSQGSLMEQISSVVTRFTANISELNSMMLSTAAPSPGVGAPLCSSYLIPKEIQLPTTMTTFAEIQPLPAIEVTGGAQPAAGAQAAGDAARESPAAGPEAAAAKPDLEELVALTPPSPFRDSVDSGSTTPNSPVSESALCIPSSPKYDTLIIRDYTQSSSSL

Row | SMILES | inhibition
27 | Cc1ccc(CNC(=O)c2ccc(N3C(=O)C4CC=CCC4C3=O)cc2)cc1C (stereo not drawn) | < 35%
28 | Cc1ccc(C(=O)CNC(=O)c2ccc(N3C(=O)C4CC=CCC4C3=O)cc2)cc1C (stereo not drawn) | < 35%
29 | Cc1ccc(C(=O)NNC(=O)c2ccc(N3C(=O)C4CC=CCC4C3=O)cc2)cc1C (stereo not drawn) | < 35%
30 | Cc1cc2c(cc1C)C(=O)N(NC(=O)c1ccc(N3C(=O)C4CC=CCC4C3=O)cc1)C2=O (stereo not drawn) | < 35%
31 | Cc1ccc(C(=O)COC(=O)c2ccc(N3CCCC3=O)cc2)cc1C | 38%
32 | Cc1ccc2c(c1)C(=O)N(c1ccc(C(=O)OCC(=O)c3ccc(C)c(C)c3)cc1)C2=O | 28%
33 | Cc1ccc(NCC(=O)Nc2ccc(N3C(=O)C4CC=CCC4C3=O)cc2)cc1C (stereo not drawn) | < 35%
34 | Cc1ccc(C(=O)COC(=O)c2ccc(N3C(=O)COCC3=O)cc2)cc1C | 41%
35 | O=C(COC(=O)c1ccc(N2C(=O)C3CC=CCC3C2=O)cc1)c1ccccc1 (stereo not drawn) | 18%
36 | Cc1ccc(OCCNC(=O)c2ccc(N3C(=O)C4CC=CCC4C3=O)cc2)cc1C (stereo not drawn) | < 35%
37 | Cc1ccc(C(=O)CN2C(=O)c3ccc(N4C(=O)C5CC=CCC5C4=O)cc3C2=O)cc1C (stereo not drawn) | < 35%
38 | COc1ccc(C(=O)COC(=O)c2ccc(N3C(=O)C4CC=CCC4C3=O)cc2)cc1 (stereo not drawn) | 39%
39 | Cc1ccc(C2CN(C(=O)c3ccc(N4C(=O)C5CC=CCC5C4=O)cc3)CCO2)cc1C (stereo not drawn) | < 35%
40 | O=C(COC(=O)c1ccc(N2C(=O)C3CC=CCC3C2=O)cc1)c1ccc2c(c1)OCO2 (stereo not drawn) | 21%
41 | Cc1ccc(C(=O)COC(=O)c2ccc(NC(=O)C3CC=CCC3C(=O)O)cc2)cc1C (stereo not drawn) | 34%
42 | Cc1ccc(C(=O)COCc2ccc(N3C(=O)C4CC=CCC4C3=O)cc2)cc1C (stereo not drawn) | < 35%
43 | Cc1ccc(NC(=O)c2ccc(N3C(=O)C4CC=CCC4C3=O)cc2)cc1C (stereo not drawn) | < 35%

The remaining lines, values ahead:

Row | inhibition | SMILES
44 | < 35% | Cc1ccc(C(=O)CN(C)C(=O)c2ccc(N3C(=O)C4CC=CCC4C3=O)cc2)cc1C (stereo not drawn)
45 | < 35% | Cc1ccc(OCCCNC(=O)c2ccc(N3C(=O)C4CC=CCC4C3=O)cc2)cc1C (stereo not drawn)
46 | 33% | Cc1ccc(C(=O)COC(=O)c2ccc(N3C(=O)c4ccncc4C3=O)cc2)cc1C
47 | 10% | Cc1ccc(C(=O)COC(=O)c2ccc(N3C(=O)C4=C(CCC4)C3=O)cc2)cc1C
48 | < 35% | Cc1ccc(NC(=O)Nc2ccc(N3C(=O)C4CC=CCC4C3=O)cc2)cc1C (stereo not drawn)
49 | 32% | CC1(C)CCC(C)(C)c2cc(C(=O)COC(=O)c3ccc(N4C(=O)C5CC=CCC5C4=O)cc3)ccc21 (stereo not drawn)
50 | < 35% | Cc1ccc(C(=O)N2CCCN2C(=O)c2ccc(N3C(=O)C4CC=CCC4C3=O)cc2)cc1C (stereo not drawn)
51 | < 35% | Cc1ccc(CNC(=O)Nc2ccc(N3C(=O)C4CC=CCC4C3=O)cc2)cc1C (stereo not drawn)
52 | < 35% | Cc1ccc(CCNC(=O)c2ccc(N3C(=O)C4CC=CCC4C3=O)cc2)cc1C (stereo not drawn)
53 | < 35% | Cc1ccc(NC(=O)NCc2ccc(N3C(=O)C4CC=CCC4C3=O)cc2)cc1C (stereo not drawn)
